Active and inactive are the calls of the source. The rule behind the calls is not given here.
Legend:
NCI-H1581 [1] = experiment: Antiproliferative activity against FGFR1-amplified human NCI-H1581 cells after 72 hrs by CCK8/MTT assay; assay type: functional, cell-based; conditions: NCI-H1581, 72 h
[2] = target: Vascular endothelial growth factor receptor 2 (Homo sapiens, UniProt P35968); experiment: Inhibition of recombinant human VEGFR2 using poly (Glu, Tyr) 4:1 as substrate after 60 mins by ELISA
[3] = Cmax in Sprague-Dawley rat at 1 mg/kg, iv; assay type: ADME, organism-based; parameters: dose 1 mg/kg, route intravenous; conditions: in vivo
[4] = Half life in Sprague-Dawley rat at 1 mg/kg, iv; assay type: ADME, organism-based; conditions: in vivo
[5] = AUC (0 to infinity) in Sprague-Dawley rat at 1 mg/kg, iv; assay type: ADME, organism-based; parameters: dose 1 mg/kg, time infinity, route intravenous; conditions: in vivo
[6] = Clearance in Sprague-Dawley rat at 1 mg/kg, iv; assay type: ADME, organism-based; conditions: in vivo
[7] = Volume of distribution at steady state in Sprague-Dawley rat at 1 mg/kg, iv; assay type: ADME, organism-based; conditions: in vivo, read-out: Vdss
[8] = target: T1, Fibroblast growth factor receptor 2 (Homo sapiens, UniProt P21802); experiment: Inhibition of recombinant human FGFR2 using poly (Glu, Tyr) 4:1 as substrate after 60 mins by ELISA
Outline: (§1)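 Purified recombinant kinases tested by ELISA on plates pre-coated with 20 µg/mL poly(Glu,Tyr) 4:1. Reaction run 60 min at 37 °C. Read-out: PY99 anti-phosphotyrosine antibody, HRP anti-mouse IgG and o-phenylenediamine/H2O2, with A490 measured. IC50 from inhibition curves, two independent experiments.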

[9] = target: Fibroblast growth factor receptor 4 (Homo sapiens, UniProt P22455); experiment: Inhibition of recombinant human FGFR4 using poly (Glu, Tyr) 4:1 as substrate after 60 mins by ELISA; outline: as §1
[10] = target: Epidermal growth factor receptor (Homo sapiens, UniProt P00533); experiment: Inhibition of recombinant human EGFR using poly (Glu, Tyr) 4:1 as substrate after 60 mins by ELISA; outline: as §1
[11] = target: Platelet-derived growth factor receptor alpha (Homo sapiens, UniProt P16234); experiment: Inhibition of recombinant human PDGFRalpha using poly (Glu, Tyr) 4:1 as substrate after 60 mins by ELISA; outline: as §1
[12] = target: Platelet-derived growth factor receptor beta (Homo sapiens, UniProt P09619); experiment: Inhibition of recombinant human PDGFRbeta using poly (Glu, Tyr) 4:1 as substrate after 60 mins by ELISA; outline: as §1
[13] = target: Vascular endothelial growth factor receptor 1 (Homo sapiens, UniProt P17948); experiment: Inhibition of recombinant human Flt1 using poly (Glu, Tyr) 4:1 as substrate after 60 mins by ELISA; outline: as §1
[14] = target: T2, Receptor-type tyrosine-protein kinase FLT3 (Homo sapiens, UniProt P36888); experiment: Inhibition of recombinant human Flt3 using poly (Glu, Tyr) 4:1 as substrate after 60 mins by ELISA; outline: as §1
T2 sequence (P36888 whole entry): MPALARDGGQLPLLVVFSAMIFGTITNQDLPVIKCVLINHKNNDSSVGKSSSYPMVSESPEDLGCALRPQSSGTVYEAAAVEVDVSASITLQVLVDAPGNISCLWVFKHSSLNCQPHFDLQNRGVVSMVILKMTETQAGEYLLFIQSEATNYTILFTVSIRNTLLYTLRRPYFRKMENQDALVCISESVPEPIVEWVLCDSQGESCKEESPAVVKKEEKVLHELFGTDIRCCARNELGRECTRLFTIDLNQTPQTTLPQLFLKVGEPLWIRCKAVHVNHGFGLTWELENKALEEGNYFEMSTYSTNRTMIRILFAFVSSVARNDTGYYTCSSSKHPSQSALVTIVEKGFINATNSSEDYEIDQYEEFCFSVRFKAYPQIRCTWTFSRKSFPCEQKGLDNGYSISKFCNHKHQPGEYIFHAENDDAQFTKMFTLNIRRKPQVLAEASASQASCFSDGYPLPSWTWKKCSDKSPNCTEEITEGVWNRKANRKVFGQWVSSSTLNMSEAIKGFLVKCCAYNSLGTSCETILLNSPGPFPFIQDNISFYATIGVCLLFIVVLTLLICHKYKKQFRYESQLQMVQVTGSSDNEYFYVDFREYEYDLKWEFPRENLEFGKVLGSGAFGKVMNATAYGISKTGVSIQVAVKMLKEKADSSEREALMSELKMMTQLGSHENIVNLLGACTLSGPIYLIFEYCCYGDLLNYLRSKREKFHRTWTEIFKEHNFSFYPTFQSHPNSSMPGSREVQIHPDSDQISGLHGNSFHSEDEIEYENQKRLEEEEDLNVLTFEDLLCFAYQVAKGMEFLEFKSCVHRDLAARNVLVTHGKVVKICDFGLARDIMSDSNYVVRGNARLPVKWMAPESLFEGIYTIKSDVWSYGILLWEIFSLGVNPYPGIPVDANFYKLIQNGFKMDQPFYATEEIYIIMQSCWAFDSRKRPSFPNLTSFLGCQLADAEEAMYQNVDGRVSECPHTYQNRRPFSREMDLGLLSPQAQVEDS

[15] = target: Proto-oncogene tyrosine-protein kinase Src (Homo sapiens, UniProt P12931); experiment: Inhibition of recombinant human c-Src using poly (Glu, Tyr) 4:1 as substrate after 60 mins by ELISA; outline: as §1
[16] = target: T3, Fibroblast growth factor receptor 1 (Homo sapiens, UniProt P11362); experiment: Inhibition of FGFR1 phosphorylation in human KG1 cells after 2 hrs by Western blot method; assay type: cell-based; conditions: KG-1
Outline: (§2)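 KG-1 cells treated at indicated concentrations for 2 h, then lysed in 1× SDS sample buffer. Lysates run on 10% SDS-PAGE, transferred to nitrocellulose, and probed for phospho-FGFR, PLCγ and Erk. Detection by enhanced chemiluminescence.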

[17] = target: T3, Fibroblast growth factor receptor 1; experiment: Inhibition of FGFR1 in human KG1 cells assessed as reduction of PLCgamma phosphorylation at 0.1 to 10 nM after 2 hrs by Western blot method; assay type: cell-based; conditions: KG-1; outline: as §2
[18] = target: T1, Fibroblast growth factor receptor 2; experiment: Inhibition of FGFR2 in human SNU15 cells assessed as reduction of PLCgamma phosphorylation at 0.1 to 10 nM after 2 hrs by Western blot method; assay type: cell-based
NCI-H1581 [19] = experiment: Antitumor activity against FGFR1-amplified human NCI-H1581 cells xenografted in nude mouse assessed as tumor growth inhibition at 2 mg/kg, po qd administered for 21 days measured on day 21 post last dose relative to vehicle-treated control; assay type: functional; conditions: 504 h, read-out: TGI
Outline: (§3)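 Female nude mice (4–6 weeks) housed under SPF conditions. NCI-H1581 tumours were first grown from 5 × 10^6 cells s.c., and 1.5 mm3 fragments were then transplanted s.c. into the right flank. At 115 mm3, mice were randomized and given vehicle or compound orally once daily for 21 days (2 or 10 mg/kg). Tumours were measured by caliper twice weekly, with TV = length × width²/2.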

NCI-H1581 [20] = experiment: Antitumor activity against human NCI-H1581 cells xenografted in nude mouse assessed as tumor growth inhibition at 10 mg/kg, po qd administered for 21 days measured on day 21 post last dose relative to vehicle-treated control; assay type: functional; conditions: 504 h, read-out: TGI; outline: as §3
NCI-H1581 [21] = experiment: Antitumor activity against human NCI-H1581 cells xenografted in po dosed nude mouse assessed as tumor growth inhibition administered as qd for 21 days measured on day 21 post last dose; assay type: functional, organism-based; outline: as §3
cells = conditions: Homo sapiens, SNU-16, 72 h

T3 sequence (P11362 22-822 limits assumed): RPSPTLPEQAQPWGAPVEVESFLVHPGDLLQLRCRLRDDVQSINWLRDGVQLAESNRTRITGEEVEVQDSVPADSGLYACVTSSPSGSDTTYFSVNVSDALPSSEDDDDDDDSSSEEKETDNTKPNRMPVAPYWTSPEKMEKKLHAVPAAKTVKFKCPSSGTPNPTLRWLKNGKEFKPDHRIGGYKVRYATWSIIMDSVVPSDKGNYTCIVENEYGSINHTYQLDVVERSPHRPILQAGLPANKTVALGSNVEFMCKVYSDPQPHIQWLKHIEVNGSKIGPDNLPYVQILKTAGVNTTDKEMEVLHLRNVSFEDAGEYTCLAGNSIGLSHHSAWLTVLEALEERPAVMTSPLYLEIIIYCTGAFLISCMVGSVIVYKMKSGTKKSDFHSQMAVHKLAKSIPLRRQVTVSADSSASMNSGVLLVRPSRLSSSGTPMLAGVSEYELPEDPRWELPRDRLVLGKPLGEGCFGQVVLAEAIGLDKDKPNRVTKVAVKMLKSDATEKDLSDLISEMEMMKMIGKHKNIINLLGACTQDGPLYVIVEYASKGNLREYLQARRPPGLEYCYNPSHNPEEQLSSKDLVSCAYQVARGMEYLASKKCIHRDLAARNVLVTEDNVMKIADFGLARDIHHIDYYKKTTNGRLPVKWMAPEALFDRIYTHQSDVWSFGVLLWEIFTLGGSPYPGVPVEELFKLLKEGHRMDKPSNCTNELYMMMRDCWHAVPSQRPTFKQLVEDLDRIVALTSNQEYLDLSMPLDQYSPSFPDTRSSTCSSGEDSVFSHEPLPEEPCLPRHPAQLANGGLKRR
Platelet-derived growth factor receptor beta, sequence (P09619 whole entry): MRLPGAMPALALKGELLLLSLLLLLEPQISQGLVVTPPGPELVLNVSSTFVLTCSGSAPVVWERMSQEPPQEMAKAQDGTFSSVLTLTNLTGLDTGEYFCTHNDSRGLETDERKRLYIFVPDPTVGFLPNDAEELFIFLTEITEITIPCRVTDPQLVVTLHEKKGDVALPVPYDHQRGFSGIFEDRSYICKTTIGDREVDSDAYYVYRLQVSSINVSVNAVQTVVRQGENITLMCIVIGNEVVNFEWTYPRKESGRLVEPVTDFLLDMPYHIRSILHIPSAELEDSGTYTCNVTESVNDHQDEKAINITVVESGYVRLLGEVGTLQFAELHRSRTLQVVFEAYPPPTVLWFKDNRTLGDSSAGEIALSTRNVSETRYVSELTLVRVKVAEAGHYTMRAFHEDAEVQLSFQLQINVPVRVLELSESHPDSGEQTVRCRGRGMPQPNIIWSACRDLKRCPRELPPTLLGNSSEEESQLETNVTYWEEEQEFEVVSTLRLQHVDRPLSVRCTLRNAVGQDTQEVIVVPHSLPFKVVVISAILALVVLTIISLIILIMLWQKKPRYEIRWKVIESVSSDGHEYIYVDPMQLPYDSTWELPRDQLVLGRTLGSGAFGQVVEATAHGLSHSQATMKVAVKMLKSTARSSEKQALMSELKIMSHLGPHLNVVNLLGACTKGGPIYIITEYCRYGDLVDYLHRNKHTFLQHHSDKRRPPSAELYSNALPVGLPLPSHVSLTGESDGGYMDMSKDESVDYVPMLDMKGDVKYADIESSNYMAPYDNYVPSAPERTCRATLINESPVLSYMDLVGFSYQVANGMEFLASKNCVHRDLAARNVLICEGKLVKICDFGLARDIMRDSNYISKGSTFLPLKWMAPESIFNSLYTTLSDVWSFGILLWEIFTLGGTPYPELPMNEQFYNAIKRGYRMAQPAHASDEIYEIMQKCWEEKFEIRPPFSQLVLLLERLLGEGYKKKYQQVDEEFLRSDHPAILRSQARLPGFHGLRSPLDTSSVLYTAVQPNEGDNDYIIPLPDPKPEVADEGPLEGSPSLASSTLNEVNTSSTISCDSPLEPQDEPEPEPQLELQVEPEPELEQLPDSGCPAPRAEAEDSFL
Vascular endothelial growth factor receptor 2, sequence (P35968 whole entry): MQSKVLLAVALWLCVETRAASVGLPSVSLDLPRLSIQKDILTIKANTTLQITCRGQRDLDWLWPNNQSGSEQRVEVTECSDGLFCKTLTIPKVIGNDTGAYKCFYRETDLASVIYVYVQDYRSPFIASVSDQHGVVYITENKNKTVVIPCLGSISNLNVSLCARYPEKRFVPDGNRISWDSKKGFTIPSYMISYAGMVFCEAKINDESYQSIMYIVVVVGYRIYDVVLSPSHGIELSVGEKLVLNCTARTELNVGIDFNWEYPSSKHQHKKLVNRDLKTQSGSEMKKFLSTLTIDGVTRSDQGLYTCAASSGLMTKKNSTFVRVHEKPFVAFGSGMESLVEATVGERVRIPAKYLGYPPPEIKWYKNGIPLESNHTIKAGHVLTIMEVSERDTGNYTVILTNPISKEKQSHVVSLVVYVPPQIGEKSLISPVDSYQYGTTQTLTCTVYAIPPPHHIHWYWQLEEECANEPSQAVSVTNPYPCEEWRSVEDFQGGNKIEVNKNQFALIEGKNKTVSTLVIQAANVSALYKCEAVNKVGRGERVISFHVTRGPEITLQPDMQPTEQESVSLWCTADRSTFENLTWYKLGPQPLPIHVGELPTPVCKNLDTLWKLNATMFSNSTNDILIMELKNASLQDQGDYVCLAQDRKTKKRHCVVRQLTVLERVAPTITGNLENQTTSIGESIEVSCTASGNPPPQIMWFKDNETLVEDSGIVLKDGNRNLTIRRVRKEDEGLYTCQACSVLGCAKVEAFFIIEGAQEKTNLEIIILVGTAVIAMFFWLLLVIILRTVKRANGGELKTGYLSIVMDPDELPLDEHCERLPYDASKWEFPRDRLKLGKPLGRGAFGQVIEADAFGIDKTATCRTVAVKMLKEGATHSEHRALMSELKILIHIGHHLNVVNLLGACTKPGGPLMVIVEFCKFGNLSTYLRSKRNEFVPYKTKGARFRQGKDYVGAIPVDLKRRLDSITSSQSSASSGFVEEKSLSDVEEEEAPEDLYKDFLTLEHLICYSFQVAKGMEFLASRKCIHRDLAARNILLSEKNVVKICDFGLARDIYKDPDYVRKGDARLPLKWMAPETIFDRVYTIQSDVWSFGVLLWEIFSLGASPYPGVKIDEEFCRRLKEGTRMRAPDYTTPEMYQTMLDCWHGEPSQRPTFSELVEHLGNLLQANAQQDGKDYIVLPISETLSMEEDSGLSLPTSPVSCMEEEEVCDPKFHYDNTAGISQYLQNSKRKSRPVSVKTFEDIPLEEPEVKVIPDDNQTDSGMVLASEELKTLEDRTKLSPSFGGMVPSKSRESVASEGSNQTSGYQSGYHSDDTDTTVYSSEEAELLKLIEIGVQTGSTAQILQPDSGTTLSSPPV
Platelet-derived growth factor receptor alpha, sequence (P16234 whole entry): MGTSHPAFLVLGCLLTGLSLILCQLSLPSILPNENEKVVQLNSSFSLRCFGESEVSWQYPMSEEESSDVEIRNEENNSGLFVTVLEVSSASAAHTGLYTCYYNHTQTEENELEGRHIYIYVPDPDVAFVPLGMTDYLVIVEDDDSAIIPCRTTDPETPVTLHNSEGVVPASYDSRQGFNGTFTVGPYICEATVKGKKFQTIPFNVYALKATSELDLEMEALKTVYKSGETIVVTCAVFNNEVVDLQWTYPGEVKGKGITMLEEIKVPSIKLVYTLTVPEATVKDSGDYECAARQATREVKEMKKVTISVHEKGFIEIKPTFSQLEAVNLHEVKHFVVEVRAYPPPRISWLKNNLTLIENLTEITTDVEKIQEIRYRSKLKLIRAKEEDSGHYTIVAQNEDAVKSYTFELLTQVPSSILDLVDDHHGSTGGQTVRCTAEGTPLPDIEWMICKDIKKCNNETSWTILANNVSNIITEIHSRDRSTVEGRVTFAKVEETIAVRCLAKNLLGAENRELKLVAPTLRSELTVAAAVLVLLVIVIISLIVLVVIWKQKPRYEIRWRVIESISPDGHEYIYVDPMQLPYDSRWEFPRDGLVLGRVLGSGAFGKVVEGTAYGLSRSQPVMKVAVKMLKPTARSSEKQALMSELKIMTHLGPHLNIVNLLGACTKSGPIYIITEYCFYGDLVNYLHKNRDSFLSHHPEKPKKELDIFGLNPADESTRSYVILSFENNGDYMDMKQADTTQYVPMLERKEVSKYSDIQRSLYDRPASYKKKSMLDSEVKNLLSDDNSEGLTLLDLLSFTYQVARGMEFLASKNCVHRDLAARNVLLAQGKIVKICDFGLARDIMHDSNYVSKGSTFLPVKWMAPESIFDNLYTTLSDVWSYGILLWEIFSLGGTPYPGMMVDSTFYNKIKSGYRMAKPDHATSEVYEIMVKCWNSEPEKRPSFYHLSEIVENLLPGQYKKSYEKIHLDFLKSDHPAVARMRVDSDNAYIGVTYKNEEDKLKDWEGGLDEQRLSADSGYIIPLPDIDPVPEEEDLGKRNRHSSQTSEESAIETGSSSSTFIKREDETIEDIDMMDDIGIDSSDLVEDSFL
Proto-oncogene tyrosine-protein kinase Src, sequence (P12931 2-536 limits assumed): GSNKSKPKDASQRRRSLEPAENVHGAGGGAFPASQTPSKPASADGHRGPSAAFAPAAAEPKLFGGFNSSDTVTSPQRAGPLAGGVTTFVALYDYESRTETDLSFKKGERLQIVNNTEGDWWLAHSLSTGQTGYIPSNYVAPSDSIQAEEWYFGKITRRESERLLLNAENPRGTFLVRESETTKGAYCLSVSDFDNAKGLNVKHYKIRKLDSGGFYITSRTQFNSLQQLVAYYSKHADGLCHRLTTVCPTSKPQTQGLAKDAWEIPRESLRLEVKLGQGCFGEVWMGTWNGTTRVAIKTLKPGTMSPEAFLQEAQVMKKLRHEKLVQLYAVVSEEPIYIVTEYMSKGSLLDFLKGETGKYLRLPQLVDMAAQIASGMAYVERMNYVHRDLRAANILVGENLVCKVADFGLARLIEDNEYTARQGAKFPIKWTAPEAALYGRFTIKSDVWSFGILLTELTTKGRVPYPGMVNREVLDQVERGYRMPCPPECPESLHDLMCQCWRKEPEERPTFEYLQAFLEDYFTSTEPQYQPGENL

- IC50 (NCI-H1581 [1]): 4.2 nM
- IC50 [2]: 7.5 nM
- Cmax [3]: 300 ng/mL
- half-life [4]: 2 h
- AUC(0-inf) [5]: 485 ng·h/mL
- clearance [6]: 33.3 mL/min/kg
- Vd [7]: 5.8 L/kg
- IC50 [8]: 2 nM
- IC50 [9]: 6.1 nM
- IC50 [10]: > 1000 nM
- IC50 [11]: 782 nM
- IC50 [12]: > 1000 nM
- IC50 [13]: > 100 nM
- IC50 [14]: > 100 nM
- IC50 [15]: > 100 nM
- inhibition [16]: Dose-dependent effect
- inhibition [17]: Active
- inhibition [18]: Active
- IC50 (cells): < 0.1 nM
Structure (SMILES): C[C@@H](Oc1ccc2[nH]nc(-c3nc4cc(N5CCN(C)CC5)ccc4[nH]3)c2c1)c1c(Cl)cncc1Cl
- inhibition in vivo at 2 mg/kg (NCI-H1581 [19]): 44.5%
- inhibition in vivo at 10 mg/kg (NCI-H1581 [20]): 96.9%
- TGI (NCI-H1581 [21]): Dose-dependent effect
